Legend:
Type in all cases: functional
[1] = tested on: NCI-H322M; assay: Cytotoxicity against human NCI-H322M cells assessed as growth inhibition after 48 hrs by SRB assay
How it was run: (§1)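 NCI 60-cell-line screen, five-dose stage: each cell line exposed for 48 h to five concentrations spanning five log steps; cellular protein measured by sulforhodamine B colorimetry. A time-zero cell control and plates without drug are used to derive GI50, TGI and LC50 from log-concentration dose-response curves.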

[2] = tested on: SF-268; assay: Cytotoxicity against human SF268 cells assessed as growth inhibition after 48 hrs by SRB assay; how it was run: as §1
[3] = tested on: HCT-15; assay: Cytotoxicity against human HCT15 cells assessed as growth inhibition after 48 hrs by SRB assay
How it was run: (§2)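 NCI 60-cell-line five-dose screen at […]. Drug exposure was 48 h, followed by sulforhodamine B protein staining. GI50, TGI and LC50 were calculated against a time-zero control and untreated plates, with dose–response curves plotted from log10 concentration.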

[4] = tested on: NCI-H23; assay: Cytotoxicity against human NCI-H23 cells assessed as growth inhibition after 48 hrs by SRB assay; how it was run: as §1
[5] = (§3) Cytotoxicity against human OVCAR4 cells assessed as growth inhibition after 48 hrs by SRB assay; conditions: OVCAR-4, 48 h; how it was run: as §1
[6] = tested on: OVCAR-4; assay: as §3; how it was run: as §1
[7] = tested on: HCT-116; assay: Cytotoxicity against human HCT116 cells assessed as growth inhibition after 48 hrs by SRB assay; how it was run: as §2
[8] = tested on: SF-539; assay: Cytotoxicity against human SF539 cells assessed as growth inhibition after 48 hrs by SRB assay; how it was run: as §1
[9] = tested on: IGROV-1; assay: Cytotoxicity against human IGROV1 cells assessed as growth inhibition after 48 hrs by SRB assay; how it was run: as §2
[10] = (§4) Cytotoxicity against human Hs578T cells assessed as growth inhibition after 48 hrs by SRB assay; conditions: Hs-578T; how it was run: as §2
[11] = tested on: Hs-578T; assay: as §4; how it was run: as §2
[12] = tested on: COLO 205; assay: Cytotoxicity against human COLO205 cells assessed as growth inhibition after 48 hrs by SRB assay; how it was run: as §2
[13] = tested on: 786-0; assay: Cytotoxicity against human 786-0 cells assessed as growth inhibition after 48 hrs by SRB assay; how it was run: as §2
[14] = tested on: SK-MEL-5; assay: Cytotoxicity against human SK-MEL-5 cells assessed as growth inhibition after 48 hrs by SRB assay; how it was run: as §1
[15] = tested on: ACHN; assay: Cytotoxicity against human ACHN cells assessed as growth inhibition after 48 hrs by SRB assay; how it was run: as §2
[16] = tested on: OVCAR-3; assay: Cytotoxicity against human OVCAR3 cells assessed as growth inhibition after 48 hrs by SRB assay; how it was run: as §1
[17] = (§5) Cytotoxicity against human EKVX cells assessed as growth inhibition after 48 hrs by SRB assay; how it was run: as §2
[18] = tested on: EKVX; assay: as §5; how it was run: as §2
[19] = tested on: SR; assay: Cytotoxicity against human SR cells assessed as growth inhibition after 48 hrs by SRB assay
How it was run: (§6)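 NCI 60-cell-line screen, two stages. Five-dose testing at […]. Cellular protein measured by sulforhodamine B colorimetry after 48 h drug exposure. A time-zero control and drug-free plates are used to derive GI50, TGI and LC50 from dose-response curves plotted as log10 concentration per cell line.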

[20] = Cytotoxicity against human Hs578T cells assessed as cell growth at 10 uM after 48 hrs by SRB assay; conditions: Hs-578T, read-out: Activity
[21] = tested on: MDA-MB-468; assay: Cytotoxicity against human MDA-MB-468 cells assessed as growth inhibition after 48 hrs by SRB assay; how it was run: as §1
[22] = tested on: HCC 2998; assay: Cytotoxicity against human HCC2998 cells assessed as growth inhibition after 48 hrs by SRB assay; how it was run: as §2
[23] = tested on: UACC-62; assay: Cytotoxicity against human UACC62 cells assessed as growth inhibition after 48 hrs by SRB assay; how it was run: as §6
[24] = tested on: A498; assay: Cytotoxicity against human A498 cells assessed as growth inhibition after 48 hrs by SRB assay; how it was run: as §2
[25] = (§7) Cytotoxicity against human UACC257 cells assessed as growth inhibition after 48 hrs by SRB assay; conditions: UACC-257, 48 h; how it was run: as §6
[26] = tested on: UACC-257; assay: as §7; how it was run: as §6
[27] = tested on: LOX IMVI; assay: Cytotoxicity against human LOXIMVI cells assessed as growth inhibition after 48 hrs by SRB assay; how it was run: as §2
[28] = (§8) Cytotoxicity against human UO31 cells assessed as growth inhibition after 48 hrs by SRB assay; conditions: UO-31, 48 h; how it was run: as §6
[29] = tested on: UO-31; assay: as §8; how it was run: as §6
[30] = tested on: BT-549; assay: Cytotoxicity against human BT549 cells assessed as growth inhibition after 48 hrs by SRB assay; how it was run: as §2
[31] = tested on: SNB-19; assay: Cytotoxicity against human SNB19 cells assessed as growth inhibition after 48 hrs by SRB assay; how it was run: as §6
[32] = read-out: LC50 (the source's name)

Question: Which GI50 [1] does the source give for `CN(C)CCCSc1nc2ccc3c(c2[nH]1)C(=O)c1ccccc1C3=O` here?
Answer: 0.72 µM

Question: And the TGI [1]?
Answer: 20.6 µM

Question: And the “growth inhibition (GI)” value [1]?
Answer: Dose-dependent effect

Question: What about the “growth inhibition (GI)” value [2] of the same compound?
Answer: Dose-dependent effect

Question: And the GI50 ([2]; SF-268, 48 h)?
Answer: 4.34 µM

Question: What about the TGI ([2]; SF-268, 48 h) of the same compound?
Answer: 17.7 µM

Question: And the “growth inhibition (GI)” value [3]?
Answer: Dose-dependent effect

Question: And the GI50 ([3]; HCT-15, 48 h)?
Answer: 0.68 µM

Question: And the TGI ([3]; HCT-15, 48 h)?
Answer: 15 µM

Question: And the “growth inhibition (GI)” value [4]?
Answer: Dose-dependent effect

Question: What about the TGI ([4]; NCI-H23, 48 h) of the same compound?
Answer: 19.7 µM

Question: What about the GI50 [5] of the same compound?
Answer: 0.031 µM

Question: And the TGI [5]?
Answer: 5.04 µM

Question: And the “growth inhibition (GI)” value [6]?
Answer: Dose-dependent effect

Question: And the “growth inhibition (GI)” value [7]?
Answer: Dose-dependent effect

Question: What about the GI50 ([7]; HCT-116, 48 h) of the same compound?
Answer: 1.85 µM

Question: What about the TGI ([7]; HCT-116, 48 h) of the same compound?
Answer: 8.75 µM

Question: And the “growth inhibition (GI)” value [8]?
Answer: Dose-dependent effect

Question: And the GI50 ([8]; SF-539, 48 h)?
Answer: 10.9 µM

Question: What about the TGI ([8]; SF-539, 48 h) of the same compound?
Answer: 22.7 µM

Question: What about the CC50 ([8]; SF-539, 48 h, read-out: LC50 (the source's name)) of the same compound?
Answer: 47.7 µM

Question: What about the “growth inhibition (GI)” value [9] of the same compound?
Answer: Dose-dependent effect

Question: And the GI50 ([9]; IGROV-1, 48 h)?
Answer: 0.329 µM

Question: And the TGI ([9]; IGROV-1, 48 h)?
Answer: 12.8 µM

Question: What about the GI50 [10] of the same compound?
Answer: 4.84 µM

Question: And the TGI [10]?
Answer: 22.9 µM

Question: And the CC50 [10, 32]?
Answer: 65 µM

Question: What about the “growth inhibition (GI)” value [11] of the same compound?
Answer: Dose-dependent effect

Question: What about the “growth inhibition (GI)” value [12] of the same compound?
Answer: Dose-dependent effect

Question: And the GI50 ([12]; COLO 205, 48 h)?
Answer: 3.41 µM

Question: And the TGI ([12]; COLO 205, 48 h)?
Answer: 17.1 µM

Question: And the “growth inhibition (GI)” value [13]?
Answer: Dose-dependent effect

Question: What about the GI50 ([13]; 786-0, 48 h) of the same compound?
Answer: 9.73 µM

Question: And the TGI ([13]; 786-0, 48 h)?
Answer: 23.8 µM

Question: And the “growth inhibition (GI)” value [14]?
Answer: Dose-dependent effect

Question: And the GI50 ([14]; SK-MEL-5, 48 h)?
Answer: 11.1 µM

Question: And the TGI ([14]; SK-MEL-5, 48 h)?
Answer: 23.1 µM

Question: What about the GI50 [15] of the same compound?
Answer: 1.74 µM

Question: What about the TGI [15] of the same compound?
Answer: 15 µM

Question: And the “growth inhibition (GI)” value [15]?
Answer: Dose-dependent effect

Question: And the CC50 [15, 32]?
Answer: 38.7 µM

Question: What about the “growth inhibition (GI)” value [16] of the same compound?
Answer: Dose-dependent effect

Question: And the GI50 ([16]; OVCAR-3, 48 h)?
Answer: 3.73 µM

Question: What about the TGI ([16]; OVCAR-3, 48 h) of the same compound?
Answer: 18.2 µM

Question: And the GI50 [17]?
Answer: 4.2 µM

Question: And the TGI [17]?
Answer: 20.1 µM

Question: And the “growth inhibition (GI)” value [18]?
Answer: Dose-dependent effect

Question: What about the GI50 [19] of the same compound?
Answer: 0.43 µM

Question: What about the TGI [19] of the same compound?
Answer: 3.47 µM

Question: What about the “growth inhibition (GI)” value [19] of the same compound?
Answer: Dose-dependent effect

Question: What about the growth at 10 µM [20] of the same compound?
Answer: 69.3%

Question: What about the “growth inhibition (GI)” value [21] of the same compound?
Answer: Dose-dependent effect

Question: And the GI50 ([21]; MDA-MB-468, 48 h)?
Answer: < 0.01 µM

Question: And the TGI ([21]; MDA-MB-468, 48 h)?
Answer: 0.439 µM

Question: And the “growth inhibition (GI)” value [22]?
Answer: Dose-dependent effect

Question: And the GI50 ([22]; HCC 2998, 48 h)?
Answer: 4.14 µM

Question: And the TGI ([22]; HCC 2998, 48 h)?
Answer: 17.7 µM

Question: And the CC50 ([22]; HCC 2998, 48 h, read-out: LC50 (the source's name))?
Answer: 43.4 µM

Question: And the “growth inhibition (GI)” value [23]?
Answer: Dose-dependent effect

Question: And the GI50 ([23]; UACC-62, 48 h)?
Answer: 10.8 µM

Question: And the TGI ([23]; UACC-62, 48 h)?
Answer: 23 µM

Question: And the “growth inhibition (GI)” value [24]?
Answer: Dose-dependent effect

Question: And the GI50 ([24]; A498, 48 h)?
Answer: 12.1 µM

Question: And the TGI ([24]; A498, 48 h)?
Answer: 24.8 µM

Question: What about the CC50 ([24]; A498, 48 h, read-out: LC50 (the source's name)) of the same compound?
Answer: 51 µM

Question: And the GI50 [25]?
Answer: 19.8 µM

Question: What about the TGI [25] of the same compound?
Answer: 34.1 µM

Question: What about the “growth inhibition (GI)” value [26] of the same compound?
Answer: Dose-dependent effect

Question: What about the GI50 [27] of the same compound?
Answer: 1.36 µM

Question: What about the TGI [27] of the same compound?
Answer: 3 µM

Question: And the “growth inhibition (GI)” value [27]?
Answer: Dose-dependent effect

Question: And the GI50 [28]?
Answer: 0.564 µM

Question: What about the TGI [28] of the same compound?
Answer: 11.7 µM

Question: What about the “growth inhibition (GI)” value [29] of the same compound?
Answer: Dose-dependent effect

Question: And the “growth inhibition (GI)” value [30]?
Answer: Dose-dependent effect

Question: And the GI50 ([30]; BT-549, 48 h)?
Answer: 9.13 µM

Question: What about the TGI ([30]; BT-549, 48 h) of the same compound?
Answer: 21.8 µM

Question: And the “growth inhibition (GI)” value [31]?
Answer: Dose-dependent effect

Question: And the GI50 ([31]; SNB-19, 48 h)?
Answer: 7.2 µM

Question: And the TGI ([31]; SNB-19, 48 h)?
Answer: 20.7 µM
